Hits are enriched below; roughly 3.9% of the tested compounds scored in any of these assays.
AHR activator: AHR activators, primary screen, cell-based, luminescence, luciferase reporter, human. Aryl hydrocarbon receptor (Homo sapiens), P35869. AHR-responsive luciferase reporter cells. activation, % at 5 µM. 320,000 compounds, 2.5% hits. AID 2796, 2010; in the data active = activation above about 47%;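 note: 0% = vehicle wells and 100% = reference agonist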
HIF act: HIF pathway transcriptional activators, primary screen, cell-based, U2OS HRE-luciferase, luminescence. U2OS HRE-luciferase reporter; normalized: DMSO 0%, desferrioxamine 100%. activation, % at 7.5 µM (by protocol). 300,000 compounds, 0.32% hits. AID 1910, 2009;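 active = mean activation of at least 10% of the iron chelator positive control signal, with at least half of replicates also reaching 10%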
ABCB6 inh MLPCN: ABCB6 transporter inhibitors, primary screen, K562-ABCB6 cells, flow cytometry, MLPCN library; ATP-binding cassette sub-family B member 6 (Homo sapiens), Q9NP58; K562-ABCB6 porphyrin accumulation, 1 h; stronger effect = lower value; fluorescence ratio to DMSO, % at 10 µM; 360,000 compounds, 0.19% hits;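 active = fluorescence ratio to DMSO below 75%, the collection mean minus 3 SD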;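 note: signal is porphyrin accumulated inside mitochondria; 100% equals median channel fluorescence of DMSO control wells; lower ratio means ABCB6 inhibition with less porphyrin fluorescence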
FXN GAA850 act: FXN promoter activators, primary screen, cell-based, luciferase luminescence, HEK293 lucGAA850; HEK293 lucGAA850 FXN promoter luciferase reporter, 24 h; percent of 10 µM SAHA response; activation, % at 6 µM; 360,000 compounds, 0.56% hits;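 active = activation above the average of all compounds screened plus 3 SD, cutoff fixed separately per campaign, cut at about 7.5% in these data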;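 note: 0% = DMSO wells and 100% = 10 µM SAHA wells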
SR-BI HDL uptake: inhibitors of SR-BI mediated HDL lipid uptake, primary screen, ldlA[mSR-BI] cells, fluorescence, single point; AID 488896, 2010; ldlA[mSR-BI] CHO cells, DiI-HDL uptake fluorescence, 3 h; inhibition, % at 12.5 µM; 320,000 compounds, 0.96% hits;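 active = mean replicate inhibition of at least 70% and a set share of replicates each scoring 70 or more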;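 note: 0% = median of neutral control wells and 100% = median of positive control wells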
Target sequence (Q61009 whole entry, looked up): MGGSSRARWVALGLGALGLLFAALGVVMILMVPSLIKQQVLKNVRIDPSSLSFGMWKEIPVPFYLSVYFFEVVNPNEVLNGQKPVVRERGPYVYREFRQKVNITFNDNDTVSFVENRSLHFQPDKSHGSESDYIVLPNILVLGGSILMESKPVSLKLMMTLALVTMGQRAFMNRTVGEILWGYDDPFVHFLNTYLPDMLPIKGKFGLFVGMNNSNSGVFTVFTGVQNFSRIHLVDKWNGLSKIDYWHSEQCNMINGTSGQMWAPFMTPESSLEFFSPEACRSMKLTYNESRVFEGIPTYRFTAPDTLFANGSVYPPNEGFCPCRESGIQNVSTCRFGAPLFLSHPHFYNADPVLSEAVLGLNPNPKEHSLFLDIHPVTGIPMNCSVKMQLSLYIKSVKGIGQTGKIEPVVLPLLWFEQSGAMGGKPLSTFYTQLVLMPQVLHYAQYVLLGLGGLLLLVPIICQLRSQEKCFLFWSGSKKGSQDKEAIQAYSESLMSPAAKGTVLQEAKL
SR-BI DiI-HDL act: activators of SR-BI mediated DiI-HDL uptake, primary screen, ldlA[mSR-BI] CHO cells, DiI fluorescence; 3 h; 100 = double the neutral-control signal; activation, % at 12.5 µM; 320,000 compounds, 0.096% hits; AID 504775, 2011;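 active = mean replicate activation of at least 60% and every replicate at or above 60%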;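 note: 0% = median plate neutral-control signal and 100% = twice that signal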
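Test system: SR-BI-overexpressing, LDLR-lacking CHO cells; Also added: labelled HDL, 10 µg/mL; Measured by: bottom-read cell fluorescence after medium removal, ex 550/em 595 nm; Timing: 3 h uptake period with compound, 37 °C; Buffer or medium: F12, 0.5% BSA, 25 mM HEPES; Doses: single compound concentration, delivered by pin transfer.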
* marks the source's active call; other numbers are inactive results; · = no result shown.

SMILES	AHR activator	HIF act	ABCB6 inh MLPCN	FXN GAA850 act	SR-BI HDL uptake	SR-BI DiI-HDL act
COc1ccc(C(C)=NNC(=O)c2cccc(S(=O)(=O)N3CCCC3)c2)cc1	2.7	·	96.0	0.5	-18.4	18.4
CCOc1ccccc1C(=O)NC(C(=O)OCC(=O)Nc1nnc(-c2ccccc2)o1)C(C)C (configuration not stated)	0.2	-0.9	94.0	3.3	1.3	-1.3
Cc1cc(C)nc(NC(=NCCc2c[nH]c3ccccc23)NC(=O)Nc2ccccc2)n1	51.9*	-0.1	98.0	-2.0	54.1	-54.2
Cc1ccc2nc(SCC(=O)Nc3ccc(C)c([N+](=O)[O-])c3)[nH]c2c1	86.2*	-0.3	102.0	2.4	16.6	-16.6
COc1ccccc1NC(=O)c1ccc(S(=O)(=O)N2CCCC2)cc1	1.3	-0.1	98.0	1.9	38.2	-38.2
Cc1ccc2[nH]c(=O)c(-c3noc(C(C)C)n3)cc2c1	54.9*	-0.1	95.0	-1.0	-2.9	2.9
O=C(NCc1ccc(Cl)cc1)c1csc(-c2cccnc2)n1	52.4*	0.5	102.0	1.8	-12.2	12.2
Cc1ccc(Nc2nc(-c3sc(NC(=O)c4ccco4)nc3C)cs2)cc1	58.0*	0.7	98.0	-0.4	65.3	-65.3
Oc1ccc(Nc2nc(-c3ccc4ccccc4c3)cs2)cc1	64.0*	2.6	94.0	5.0	44.8	-44.8
CCOc1ccc(CCNC(=O)COC(=O)c2n[nH]c3ccccc23)cc1OCC	·	·	100.0	-0.7	·	·
Cc1ccc(-c2nc3ccccc3c(=O)n2NC(=O)c2cccs2)cc1	51.7*	-0.3	95.0	0.8	19.0	-19.0
Brc1c(-c2ccccc2)nc2n1Cc1ccccc1-2	53.9*	5.2	97.0	4.5	10.9	-10.9
COc1ccc(NC(=O)CSc2nnc(-c3ccccc3C)n2C)cc1	2.2	0.0	103.0	-3.4	-5.5	5.5
O=S(=O)(CCSc1nc2ccccc2s1)c1nc2ccccc2s1	11.9	13.2*	92.0	-8.4	6.6	-6.6
O=C1/C(=C\c2cccc(O)c2O)SC(=S)N1Cc1ccccc1	0.4	1.3	127.0	-3.2	132.7*	-132.7
COc1ccccc1C(=O)NCc1ccncc1	4.6	-0.2	97.0	-0.6	-10.9	10.8
COc1ccc2c(c1)N1CCN=C1N2C	16.1	-0.1	104.0	-1.2	-27.1	27.1
Cc1c(C(=O)NC2CCOC2)oc2c(F)cccc12 (configuration not stated)	79.1*	3.6	100.0	3.6	7.4	-7.4
CC1(C)CC(=O)C=C(c2ccc3c(c2)OCO3)C1	59.4*	-0.1	102.0	0.8	-3.1	3.1
O=C(O)c1ccc(CSc2nc3ccc(N4C(=O)C5C6C=CC(C6)C5C4=O)cc3s2)cc1 (configuration not stated)	4.7	-0.4	94.0	0.0	12.0	-12.0
O=[N+]([O-])c1cc(S(=O)(=O)Nc2ccc(Cl)cc2)ccc1N/N=C/c1ccncc1	9.4	0.3	101.0	3.7	72.2*	-72.2
O=S(=O)(Nc1cccc(-c2nc3cccnc3s2)c1)c1ccc2c(c1)CCCC2	15.9	-0.1	88.0	0.7	-29.7	29.7
O=C(Nc1nccs1)c1cccnc1	0.9	1.0	104.0	1.2	4.6	-4.6
Cc1cccc2c(N=Nc3ccc(S(=O)(=O)Nc4ccc(Cl)cc4)cc3[N+](=O)[O-])c(O)[nH]c12	4.9	0.0	99.0	3.5	96.8*	-96.8
COc1ccc(NC(=S)N(CCc2c(C)[nH]c3ccc(C)cc23)Cc2cccnc2)cc1	53.9*	0.1	94.0	-1.7	10.1	-10.1
SMILES	AHR activator	HIF act	ABCB6 inh MLPCN	FXN GAA850 act	SR-BI HDL uptake	SR-BI DiI-HDL act
O=C(NCc1ccco1)c1cc(-c2ccc(F)cc2)on1	-2.8	5.0	108.0	6.9	3.9	-3.9
Clc1ccc2oc(-c3ccccn3)nc2c1	61.0*	1.5	122.0	1.4	1.4	-1.4
ClCc1csc(N/N=C/c2cccs2)n1	13.5	-0.6	·	·	·	·
COc1cc(NS(=O)(=O)c2ccc(NC(=O)/C=C/c3ccc([N+](=O)[O-])cc3)cc2)ncn1	-0.3	-0.1	103.0	1.4	2.4	-2.4
O=C(CN1CCN(c2cccc(C(F)(F)F)c2)CC1)Nc1ccc2c(c1)OCCCO2	·	·	99.0	0.5	·	·
CC(=O)Nc1cccc(NC(=O)Nc2cccc(F)c2)c1	48.9*	0.4	101.0	-1.1	17.5	-17.5
COc1ccc(S(=O)(=O)N2CCN(C(=O)c3c(-c4ccccc4)noc3C)CC2)cc1	-0.3	0.4	96.0	1.2	-19.1	19.0
O=C(C1CCCN(Cc2ccccc2F)C1)N1CCc2ccccc2C1 (configuration not stated)	-1.7	108.4*	95.0	-0.1	0.7	-0.7
CCN(CC)c1ccc(/C=C(/C#N)c2nc3ccccc3[nH]2)c(OC(C)C)c1	27.3	7.1	498.0	-4.1	94.1*	-94.1
CCC1=C(C)CN(C(=O)NCCc2ccc(S(=O)(=O)NC(=O)NC3CCC(C)CC3)cc2)C1=O (configuration not stated)	-0.3	-0.1	105.0	1.1	-1.8	1.8
O=C(Nc1cccc(Cl)c1)OCc1cn(-c2ccccc2)nn1	5.5	0.6	104.0	-0.7	-9.1	9.1
C=CCOc1c(Br)cc(CNn2c(C)n[nH]c2=S)cc1OC	48.4*	-1.1	104.0	2.4	-21.4	21.4
COc1ccc(S(=O)(=O)N2CCC(C)CC2)cc1Br	-1.0	0.1	94.0	-2.1	20.9	-20.9
O=C(NCCCn1ccnc1)c1csc2ccccc12	51.6*	-0.5	98.0	0.0	·	·
COc1ccc(C2/C=C\CN(S(=O)(=O)/C=C/c3ccccc3)CC(=O)N2Cc2ccc(F)cc2)cc1 (configuration not stated)	5.0	0.2	96.0	0.3	50.4	-50.4
Cc1cc2nc(/N=C(\N)NC(=O)C(C)C)nc(C)c2cc1C	41.4	-0.3	99.0	-1.8	25.9	-25.9
Cc1ccc(CNC(=O)C2c3ccccc3C(=O)N3CCc4ccccc4C23)o1 (configuration not stated)	115.0*	0.0	99.0	1.8	3.3	-3.3
O=C(N/N=C/c1ccccn1)c1ccc(NC(=O)c2cccc([N+](=O)[O-])c2)cc1	3.0	0.4	104.0	-2.3	81.7*	-81.7
COc1cc(NC(=O)C2CCN(S(=O)(=O)c3ccc4c(c3)CC(C)N4C(C)=O)CC2)cc(OC)c1OC (configuration not stated)	4.6	0.4	92.0	1.1	-2.0	2.0
O=C(CN1CCCc2ccccc21)N/N=C/c1c(O)ccc2ccccc12	38.4	16.3*	97.0	-5.5	-195.1	195.1*
CSc1ccc(C#N)cc1NC(=O)c1ccc(Cl)cc1Cl	59.2*	-0.8	97.0	-1.6	48.5	-48.5
CC(C)NC(=O)c1ccc(COc2cccc3ccccc23)o1	·	·	98.0	0.4	·	·

Screening data (PubChem BioAssay)
